# Measured values from ChEMBL document CHEMBL4261506, “Synthesis and biological evaluation of N-alkyl naphthoimidazoles derived from β-lapachone against Trypanosoma cruzi bloodstream trypomastigotes” (Medchemcomm, 2017).
# pIC50: −log10 of the molar value.
# Tested on: Trypanosoma cruzi
# Test: Trypanocidal activity against trypomastigote stage of Trypanosoma cruzi
# Assay type: functional, organism-based
# Conditions: not given
# In short: (§1)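 Y-strain bloodstream trypomastigotes at 5 × 10^6 cells per ml in DME medium plus 10% blood (some runs in DMES without blood), mixed 1:1 with compound diluted in DME at twice final concentration. DMSO final ≤0.1%. Incubated at 4 °C. Cells counted after 24 h; IC50 taken as the concentration giving 50% parasite lysis.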
row,Structure (SMILES),pIC50
1,CC1(C)CCc2c(c3ccccc3c3nc(-c4ccccc4)[nH]c23)O1,4.43

# Tested on: Trypanosoma cruzi
# Test: Potency index, ratio of benznidazole IC50 to test compound IC50 for bloodstream trypomastigote stage of Trypanosoma cruzi Y
# Assay type: functional
# Conditions: not given
row,Structure (SMILES),Ratio IC50
1,CCCCCCn1cnc2c3c(c4ccccc4c21)OC(C)(C)CC3,2.2
2,CCCCCCn1cnc2c3ccccc3c3c(c21)CCC(C)(C)O3,3.2

# Tested on: not listed separately
# Test: Cytotoxicity against Swiss mouse peritoneal macrophages after 24 hrs by Prestoblue assay
# Assay type: cell-based, Peritoneal macrophage
# Conditions: read-out: LC50
row,Structure (SMILES),CC50 at 24 h
1,CCCCCCn1cnc2c3c(c4ccccc4c21)OC(C)(C)CC3,117 µM
2,CCCCCCn1cnc2c3ccccc3c3c(c21)CCC(C)(C)O3,422 µM

# Tested on: Trypanosoma cruzi
# Test: Trypanocidal activity against bloodstream trypomastigote stage of Trypanosoma cruzi Y assessed as induction of parasite lysis after 24 hrs by Neubauer chamber based cell counting method
# Assay type: functional, organism-based
# Conditions: not given
# In short: as §1
row,Structure (SMILES),pIC50
1,Cc1cccc(-c2nc3c([nH]2)c2c(c4ccccc43)OC(C)(C)CC2)c1,4.43
2,CCCn1cnc2c3c(c4ccccc4c21)OC(C)(C)CC3,4.00
3,CCCCCCCCn1cnc2c3c(c4ccccc4c21)OC(C)(C)CC3,3.42
4,CC1(C)CCc2c(c3ccccc3c3nc(-c4ccc(Cl)cc4Cl)[nH]c23)O1,< 2.40
5,CC1(C)CCc2c(c3ccccc3c3nc(-c4c(Cl)cccc4Cl)[nH]c23)O1,2.67
6,CCCCCCn1cnc2c3c(c4ccccc4c21)OC(C)(C)CC3,4.37
7,CCCCCCCn1cnc2c3ccccc3c3c(c21)CCC(C)(C)O3,4.00
8,COc1ccc(-c2nc3c([nH]2)c2c(c4ccccc43)OC(C)(C)CC2)cc1,3.60
9,CCCCCCCn1cnc2c3c(c4ccccc4c21)OC(C)(C)CC3,3.39
10,CCCCCCCCCCCCn1cnc2c3ccccc3c3c(c21)CCC(C)(C)O3,3.72
11,CCCCCCCCn1cnc2c3ccccc3c3c(c21)CCC(C)(C)O3,3.74
12,CCCCCCCCCn1cnc2c3c(c4ccccc4c21)OC(C)(C)CC3,3.71
13,CCCCn1cnc2c3c(c4ccccc4c21)OC(C)(C)CC3,3.97
14,CC1(C)CCc2c(c3ccccc3c3nc(-c4ccccc4C#N)[nH]c23)O1,< 2.19
15,CC1(C)CCc2c(c3ccccc3c3nc(-c4ccc([N+](=O)[O-])cc4)[nH]c23)O1,3.60
16,CCCCn1cnc2c3ccccc3c3c(c21)CCC(C)(C)O3,3.91
17,CC1(C)CCc2c(c3ccccc3c3nc(-c4cccs4)[nH]c23)O1,3.77
18,CC1(C)CCc2c(c3ccccc3c3nc(-c4cccc5ccccc45)[nH]c23)O1,2.77
19,CCCCCCCCCCCCn1cnc2c3c(c4ccccc4c21)OC(C)(C)CC3,< 3.30
20,CC1(C)CCc2c(c3ccccc3c3nc[nH]c23)O1,4.05
21,COc1ccccc1-c1nc2c([nH]1)c1c(c3ccccc32)OC(C)(C)CC1,< 2.19
22,CCCn1cnc2c3ccccc3c3c(c21)CCC(C)(C)O3,3.76
23,COc1cc(-c2nc3c([nH]2)c2c(c4ccccc43)OC(C)(C)CC2)ccc1O,3.60
24,CCCCCCCCCn1cnc2c3ccccc3c3c(c21)CCC(C)(C)O3,3.53
25,CC1(C)CCc2c(c3ccccc3c3nc(-c4ccc(C(F)(F)F)cc4)[nH]c23)O1,3.60
26,CCCCCCn1cnc2c3ccccc3c3c(c21)CCC(C)(C)O3,4.50
27,CCCCCn1cnc2c3ccccc3c3c(c21)CCC(C)(C)O3,3.91
28,CCCCCn1cnc2c3c(c4ccccc4c21)OC(C)(C)CC3,4.03

# Tested on: not listed separately
# Test: Selectivity index, ratio of LC50 for Swiss mouse peritoneal macrophages to IC50 for bloodstream trypomastigote stage of Trypanosoma cruzi Y
# Assay type: toxicity
# Conditions: read-out: Ratio LC50/IC50
# In short: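 Y strain bloodstream trypomastigotes at 5 × 10^6 cells/ml in DME plus 10% blood, mixed 1:1 with compound at twice the final concentration, 24 h at 4 °C, counted; IC50 = 50% lysis. […] Index = LC50/IC50. DMSO final ≤0.1%.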
row,Structure (SMILES),selectivity ratio
1,CCCCCCn1cnc2c3c(c4ccccc4c21)OC(C)(C)CC3,2.7
2,CCCCCCn1cnc2c3ccccc3c3c(c21)CCC(C)(C)O3,13.4

# Tested on: Trypanosoma cruzi
# Test: Trypanocidal activity against bloodstream trypomastigote stage of Trypanosoma cruzi Y isolated from parasite infected Swiss mouse assessed as induction of parasite lysis after 24 hrs by Neubauer chamber based cell counting method
# Assay type: functional, organism-based
# Conditions: not given
# In short: as §1
row,Structure (SMILES),pIC50
1,Cc1ccc(-c2nc3c([nH]2)c2c(c4ccccc43)OC(C)(C)CC2)cc1,4.43
